The values that follow come from ChEMBL document CHEMBL3244403, “Cholecystokinin (pancreozymin). 4. Synthesis and properties of a biologically active analogue of the C-terminal heptapeptide with epsilon-hydroxynorleucine sulfate replacing tyrosine sulfate” (J Med Chem, 1978).

The species named for series [1] is Cavia porcellus. Briefly: Agonist activity at cholecystokinin receptor in NIH guinea pig assessed as gall bladder contraction at 7 to 1900 ng by in situ assay. It counts as tissue-based. Put shortly:
(§1)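 Guinea pig gall bladder in situ (Ljungberg method), contraction recorded via strain gauge transducer after injection. Peptides first dissolved at 10 μg/mL in physiological saline containing 1 mg/mL NaHCO3 and 1 mg/mL L-cysteine. Response compared with injected standard cholecystokinin in Ivy dog units.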

The species entered for series [2] is Cavia porcellus. Briefly: Agonist activity at cholecystokinin receptor in NIH guinea pig pancreatic acinar cells assessed as induction of amylase secretion. In short, it runs like this: (§2)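 Guinea pig pancreas collagenase-dispersed acini in 100% O2-gassed Hepes buffer pH 7.4 containing 0.5 mM calcium and 5 mM theophylline. Amylase in supernatant assayed in duplicate with Phedabas reagent. Release expressed as % of total cellular amylase appearing in medium during incubation. CCK-(26-33) used as reference.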

Series [3] is filed under the species Cavia porcellus. Briefly: Agonist activity at cholecystokinin receptor in NIH guinea pig pancreatic acinar cells assessed as induction of amylase secretion at 0.03 to 0.3 nM. Put shortly: as §2
Series [4] can be described thus: Retardation factor of the compound using EtOAc-pyridine-AcOH-H2O at ratio of 60:20:6:11 as solvent system by thin layer chromatography. The format is physicochemical.
The species named for series [5] is Cavia porcellus. Briefly: Agonist activity at cholecystokinin receptor in NIH guinea pig assessed as gall bladder contraction at 7 to 21 ng by in situ assay. The format is tissue-based. Put shortly: as §1
Series [6] can be described thus: Retardation factor of the compound using EtOAc-pyridine-AcOH-H2O at ratio of 120:20:6:11 as solvent system by thin layer chromatography. It counts as physicochemical.
Series [7] is described as follows: Retardation factor of the compound using 1-butanol-AcOH-H2O at ratio of 4:1:1 as solvent system by thin layer chromatography. It counts as physicochemical.
The species entered for series [8] is Cavia porcellus. Briefly: Agonist activity at cholecystokinin receptor in NIH guinea pig assessed as gall bladder contraction at 7 ng by in situ assay. It counts as tissue-based. Put shortly:
as §1

Calls of active or inactive are those of the source. The calls are words filed in the database; no cut-off is given here. Starred links: 1 amine or outer side, 2 acyl side, 3 side chain; linkers in the order of their positions; H or OH if unused. Non-standard residues stand in square brackets, D forms with d. Residues, ends and D or L forms follow the SMILES beside them. *: point of attachment. X1 = O=C([C@H](CCCCOS(=O)(=O)O)N[*:1])[*:2]; sY = N[C@@H](Cc1ccc(OS(=O)(=O)O)cc1)C(=O)O; Boc = CC(C)(C)OC(=O)*

Turning to `CSCC[C@H](NC(=O)[C@H](COS(=O)(=O)O)NC(=O)OC(C)(C)C)C(=O)NCC(=O)N[C@@H](Cc1c[nH]c2ccccc12)C(=O)N[C@@H](CCSC)C(=O)N[C@@H](CC(=O)O)C(=O)N[C@@H](Cc1ccccc1)C(N)=O`, the result in series [1] and in series [2] was Active.

As for `CSCC[C@H](NC(=O)[C@H](Cc1ccc(OS(=O)(=O)O)cc1)NC(=O)[C@@H](N)CC(=O)O)C(=O)NCC(=O)N[C@@H](Cc1c[nH]c2ccccc12)C(=O)N[C@@H](CCSC)C(=O)N[C@@H](CC(=O)O)C(=O)N[C@@H](Cc1ccccc1)C(N)=O`, the result in series [3] was Active.

Regarding `CSCC[C@H](NC(=O)[C@H](CCCCOS(=O)(=O)O)NC(=O)OC(C)(C)C)C(=O)NCC(=O)N[C@@H](Cc1c[nH]c2ccccc12)C(=O)N[C@@H](CCSC)C(=O)N[C@@H](CC(=O)O)C(=O)N[C@@H](Cc1ccccc1)C(N)=O` (Boc-[X1]MGWMDF-NH2), the Rf in series [4] turned out to be 0.31; in series [6] it was 0.19; in series [7] it was 0.55. Besides, the result in series [5] and in series [2] was Active.

As to `CSCC[C@H](NC(=O)[C@H](Cc1ccc(OS(=O)(=O)O)cc1)NC(=O)OC(C)(C)C)C(=O)NCC(=O)N[C@@H](Cc1c[nH]c2ccccc12)C(=O)N[C@@H](CCSC)C(=O)N[C@@H](CC(=O)O)C(=O)N[C@@H](Cc1ccccc1)C(N)=O` (Boc-[sY]MGWMDF-NH2), the outcome in series [8] and in series [2] was Active.
